Measurements taken from ChEMBL document CHEMBL3763017, “Synthesis and evaluation of dual antiplatelet activity of bispidine derivatives of N-substituted pyroglutamic acids” (Eur J Med Chem, 2016).
Activity calls are given as the source filed them. No cut-off for these calls is given here.

Key:
[1] = Antiplatelet activity in human platelet rich plasma assessed as inhibition of collagen-induced platelet aggregation at 30 uM preincubated for 5 mins followed by collagen stimulation by turbidimetry; type: functional
How it was run: (§1)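 Human PRP (1×10^8 platelets/ml) from healthy-donor blood spun at 1000 rpm for 10 min. Pre-treated 5 min with compound or 0.4% DMSO vehicle, then agonist added at 37 °C. Light-transmission aggregometry run at least 5–10 min; % aggregation calculated. Single-point screens at 30 μM, n = 3; mean ± SEM.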

Mus musculus [2] = assay: Antithrombotic activity in Swiss albino mouse assessed as protection against collagen-epinephrine induced pulmonary thromboembolism at 30 umol/kg, po after 1 hr; type: functional
How it was run: (§2)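 Male Swiss albino mice (18–22 g) dosed orally in 0.5% carboxymethyl cellulose 1, 2, 4, 6, 12 or 24 h before challenge. Collagen (150 μg/ml) plus adrenaline (50 μg/ml) injected into the tail vein. Dead or hind-limb-paralysed mice counted over 15 min and expressed as % protection. Ten mice per drug group, five for vehicle.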

Aorta = assay: Inhibition of U46619-induced vasocontraction in Sprague-Dawley rat thoracic aoritc rings at 100 nM (reference value: 89.8 +/- 8.5%); type: functional; design: scale not given: the % may be the effect or the level left
Mus musculus [3] = assay: Antithrombotic activity in ferric chloride-induced Swiss albino mouse arterial thrombosis model assessed as time to occlusion at 170 umol/kg, po; type: functional, organism-based
Mus musculus [4] = assay: Antithrombotic activity in Swiss albino mouse assessed as protection against collagen-epinephrine induced pulmonary thromboembolism at 170 umol/kg, po measured upto 5 hrs; type: functional; how it was run: as §2
Mus musculus [5] = assay: Toxicity in Swiss albino mouse assessed as bleeding time at 170 umol/kg, po administered as single dose measured up to 24 hrs (reference value: 3.5 +/- 0.3 mins); type: organism-based; conditions: in vivo
[6] = Antiplatelet activity in human platelet rich plasma assessed as inhibition of U46619-induced platelet aggregation at 30 uM preincubated for 5 mins followed by U46619 stimulation by turbidimetry; type: functional; how it was run: as §1

Row | Structure (SMILES) | inhibition at 30 µM [1] | Activity (Mus musculus [2]) | also measured
1 | O=C([C@@H]1CCC(=O)N1Cc1ccc(Br)cc1)N1CC2CC(CN(Cc3ccccc3)C2)C1 | 57% | 40% | –
2 | O=C(O)CCC/C=C\C[C@@H]1[C@H](CNNC(=O)Nc2ccccc2)[C@H]2CC[C@@H]1O2 | – | – | Activity (Aorta): 8.4%
3 | CC(=O)Oc1ccccc1C(=O)O [ASPIRIN] | – | – | Activity (Mus musculus [3]): inactive; Activity (Mus musculus [4]): 40%; Time (Mus musculus [5]): 6.6 min
4 | O=C([C@@H]1CCC(=O)N1Cc1ccc(Cl)cc1)N1CC2CC(CN(Cc3ccccc3)C2)C1 | 52% | 30% | inhibition at 30 µM [6]: 80%
5 | O=C([C@@H]1CCC(=O)N1Cc1ccccc1)N1CC2CC(CN(Cc3ccccc3)C2)C1 | 44% | 30% | –
6 | Cc1ccc(CN2C(=O)CC[C@H]2C(=O)N2CC3CC(CN(Cc4ccc(Cl)cc4)C3)C2)cc1 | 67% | 35% | inhibition at 30 µM [6]: 81%
7 | Cc1ccc(CN2C(=O)CC[C@H]2C(=O)N2CC3CC(CN(Cc4ccc(Br)cc4)C3)C2)cc1 | 61% | 50% | inhibition at 30 µM [6]: 52%
8 | Cc1ccc(CN2C(=O)CC[C@H]2C(=O)N2CC3CC(CN(C(=O)c4ccccc4)C3)C2)cc1 | 20.5% | 40% | –
9 | O=C([C@@H]1CCC(=O)N1S(=O)(=O)c1ccccc1)N1CC2CC(CN(Cc3ccccc3)C2)C1 | 29% | 30% | –
10 | CC(C)(C)OC(=O)N1CC2CC(C1)CN(C(=O)[C@@H]1CCC(=O)N1Cc1c(Cl)cccc1Cl)C2 | 3% | 30% | –
11 | Cc1ccc(S(=O)(=O)N2CC3CC(CN(C(=O)[C@@H]4CCC(=O)N4Cc4ccccc4Br)C3)C2)cc1 | 16.8% | 55% | –
12 | CC(C)(C)OC(=O)N1CC2CC(C1)CN(C(=O)[C@@H]1CCC(=O)N1Cc1ccc(Cl)cc1)C2 | 6% | 30% | –
13 | CC(C)(C)OC(=O)N1CC2CC(C1)CN(C(=O)[C@@H]1CCC(=O)N1Cc1ccc(C#N)cc1)C2 | 11% | 55% | –
